ADAM17 inh: inhibitors of human ADAM17; inhibition, % at 6.95 µM; recombinant ADAM17, EDANS/DABCYL FRET peptide cleavage; 370,000 tested, 0.83% active; P78536;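 active = inhibition above the mean of compounds lying between control limits plus 3 SD, set per campaign, cut at about 8.5% in these data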
Target sequence (P78536 215-824 limits assumed): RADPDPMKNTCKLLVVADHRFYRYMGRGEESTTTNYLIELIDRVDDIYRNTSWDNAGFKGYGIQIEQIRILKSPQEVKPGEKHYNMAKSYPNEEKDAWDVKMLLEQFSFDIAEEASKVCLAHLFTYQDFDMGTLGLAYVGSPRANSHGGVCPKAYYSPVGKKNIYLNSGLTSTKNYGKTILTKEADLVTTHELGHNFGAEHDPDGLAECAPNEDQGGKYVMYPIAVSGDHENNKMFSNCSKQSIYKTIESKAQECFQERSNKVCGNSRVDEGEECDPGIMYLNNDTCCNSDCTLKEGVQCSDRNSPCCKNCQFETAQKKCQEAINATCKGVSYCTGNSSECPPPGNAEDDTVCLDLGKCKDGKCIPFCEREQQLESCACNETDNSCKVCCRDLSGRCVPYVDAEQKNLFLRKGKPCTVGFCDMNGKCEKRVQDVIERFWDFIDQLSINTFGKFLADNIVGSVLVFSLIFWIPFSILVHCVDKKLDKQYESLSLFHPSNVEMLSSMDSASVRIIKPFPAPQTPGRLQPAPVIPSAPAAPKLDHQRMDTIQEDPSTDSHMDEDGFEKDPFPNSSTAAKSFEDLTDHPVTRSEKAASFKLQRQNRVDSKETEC
MPTP block: blocks calcium-induced mitochondrial swelling; isolated mouse mitochondria, Ca2+ swelling absorbance, 30 min; inhibition, % at 10 µM; 360,000 tested, 1.4% active; AID 602449;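 active = inhibition of 50% or more, scaled per plate between neutral and stimulator controls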
NR3A LBD binder: modulates the human NR3A ligand-binding domain; Tm shift relative to glycine control, % at 25 µM; NR3A LBD differential scanning fluorimetry, Tm shift; 0% = protein alone, 100% = glycine-bound protein; 340,000 tested, 2.5% active;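 active = melting temperature shift of at least 10% of the positive control shift, at one fixed dose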
SKN-1 inh: C. elegans SKN-1 inhibition; inhibition, % at 21.8 µM; 360,000 tested, 0.49% active; C. elegans VP596 Pgst-4::GFP/RFP ratio, acrylamide-induced, 24 h; AID 624304;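 active = interference check ratio from 0.5 to 1.5 plus GFP to RFP signal ratio inhibition reaching or exceeding a fixed threshold, cut at about 30% in these data, passing the limit was not always enough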
MT1-MMP act inh: MT1-MMP (human) activation inhibition; P50281; AID 651647; HT1080 RFP-PRO-GFP cells, GFP/RFP ratio fluorescence, overnight; percent of plate control window, DMSO zero; GFP/RFP ratio change, % at 20 µM; 360,000 tested, 0.061% active;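 active = GFP/RFP ratio change of at least 30% with cell ATP level not reduced by more than half and red fluorescence within 50% of control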
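Compound: 20 µM single dose, 1% DMSO / System: HT1080 RFP-PRO-GFP cells / Controls: DMSO and RFP-L50D-GFP cell wells / Read-out basis: GFP/RFP fluorescence ratio / Schedule: overnight compound exposure at 37 °C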
ADAM10 inh: inhibitors of human ADAM10 | O14672 | recombinant ADAM10, EDANS/DABCYL FRET peptide cleavage, 3 h | inhibition, % at 7 µM | 370,000 tested, 0.62% active;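 active = inhibition above a per-campaign cutoff equal to the mean of compounds falling between control-based bounds plus 3 SD, cut at about 20% in these data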
Rh123 counter: membrane potential counter-screen of mitochondrial pore inhibitors. shares compounds with MPTP block. isolated mitochondria, Rhodamine 123 fluorescence. inhibition, % at 10 µM. 5,000 tested, 78% active. AID 624504; in the data active = inhibition above about 22%
MPTP abs DR: MPTP inhibition, dose response swelling confirmation | shares compounds with MPTP block | isolated mitochondria swelling, absorbance | IC50, µM | 780 tested, 58% active; in the data active = IC50 below about 20 µM
MPTP counter DR: active in counter-screen for permeability transition pore inhibitors. shares compounds with MPTP block. isolated mitochondria counterscreen, fluorescence read-out. IC50, µM. 780 tested, 49% active. AID 651564; in the data active = IC50 below about 80 µM
Of the large screens only hits and unclear results are named; the others gave an inactive call (follow-up assays come after a bar, where shown). Shown are actives, neighbours in structure and some others; about 4.7% of the full set was active somewhere.

CCc1nnc(NC(=O)c2cc(-c3ccco3)nc3ccccc23)s1	none
COC(=O)c1ccc(NC(=O)Nc2ccc(F)c(Cl)c2)cc1	MPTP block 91.2, NR3A LBD binder 41.3 | Rh123 counter 83.2
COC(=O)c1ccc(NS(=O)(=O)c2ccc3c(c2)oc(=O)n3C)cc1	none
CCOC(=O)C1=C(CC)Nc2ccccc2N=C1NC(=O)Nc1ccc(Cl)c(Cl)c1	MPTP block 97, NR3A LBD binder 28 | Rh123 counter 62
CC(C)(C)c1cccc(Cn2nnc3ccccc32)c1O	MPTP block 82.2 | Rh123 counter 96.7
CC(OCCN1CCCC1)(c1ccc(F)cc1)c1ccc(F)cc1	MPTP block 76 | Rh123 counter inactive | MPTP abs DR inactive | MPTP counter DR inactive
O=C1NC(=O)C(=Cc2ccc(Cl)c(Cl)c2)S1	MPTP block 73 | Rh123 counter 92
O=C1CC(C(=O)O)(c2ccccc2)c2cccc(F)c21 (configuration not stated)	none
Cc1c(Cl)cccc1NC(=S)NCCc1ccc(C(F)(F)F)cc1	MPTP block 98.4 | Rh123 counter 95.9
CCOC(=O)c1[nH]nc2c1C(=O)N(CC)C2=O	none
O=C(NCCCN1CCC(Cc2ccccc2)CC1)C1CCN(S(=O)(=O)N2CCOCC2)CC1	MPTP block 88 | Rh123 counter inactive | MPTP abs DR inactive | MPTP counter DR 61
Cc1ccc(N(CC(=O)Nc2ccc(F)c(Cl)c2)S(=O)(=O)c2c(C)noc2C)cc1	MPTP block 58, NR3A LBD binder 11 | Rh123 counter 101
OC1(c2cccc(C(F)(F)F)c2)CCN(c2ncnc3c2[nH]c2ccc(F)cc23)CC1	MPTP block 50 | Rh123 counter 87
CC1CCN(S(=O)(=O)c2ccc3c(c2)C(Cl)(Cl)C(=O)N3)CC1	none (no result: NR3A LBD binder)
S=C(NCCCCNC(=S)NCc1ccccc1)NCc1ccccc1	none
Fc1ccc(CNC(=S)Nc2ccc(Cl)cc2)cc1	MPTP block 65 | Rh123 counter 95
Cc1nc(Nc2ccc(F)cc2)[nH]c(=O)c1CCC(C)C	MPTP block 95 | Rh123 counter 77
O=C(O)C1C(c2ccccc2)C(C(=O)OCCCO)C1c1ccccc1 (configuration not stated)	none
Nc1nonc1C(=O)NCCN=Cc1ccccc1O	none
O=c1oc2ccccc2c(NCc2ccc(Cl)cc2)c1[N+](=O)[O-]	MPTP block 54.5 | Rh123 counter 72.7
CN1CCN(CCOC2Cc3ccccc3Sc3ccc(Cl)cc32)CC1 (configuration not stated)	MPTP block 90 | Rh123 counter inactive | MPTP abs DR 6.5 | MPTP counter DR inactive
COc1cc2[nH]c(=O)n(CCCCCC(=O)NCCc3c[nH]c4ccccc34)c(=O)c2cc1OC	none
CC(C)Oc1ccc(S(=O)(=O)N2CCCCC2)cc1NC(=O)C1CCCC1	none
O=C1c2cccc(OCc3ccc(F)cc3)c2CCN1Cc1ccc(F)cc1	MPTP block 79.4 | Rh123 counter 83.2
CC(C)Nc1ncnc2ccc(Br)cc12	MPTP block 58.8 | Rh123 counter 38.2
O=C(Nc1ccccc1)Nc1ccc2nnsc2c1	MPTP block 82.7, NR3A LBD binder 42.2 | Rh123 counter 72.1
O=C(NCCc1ccccc1)Nc1ccc(Cl)cc1	MPTP block 75.9, NR3A LBD binder 15.8 | Rh123 counter 72.2
C=CCNCCCCOc1ccc(Br)cc1C	MPTP block 71 | Rh123 counter inactive | MPTP abs DR 8.3 | MPTP counter DR inactive
COc1ccc2nc(N3C(=O)/C(=C/c4ccc(Cl)cc4)NC3=S)sc2c1	MPTP block 95 | Rh123 counter inactive
Cc1ccc([C@H]2C(C(=O)O)=C[C@@H](CC3CCCC3)N2S(=O)(=O)c2ccc(C)cc2)cc1	none
O=c1oc2cc(O)ccc2cc1-c1nc2c(s1)CCc1ccccc1-2	MPTP block 88.9, NR3A LBD binder 564.9 | Rh123 counter 83.7
COc1c2c(cc(O)c1C(C)=O)OC(C)(C)C=C2	none
CC(C)Cc1csc(NC(=O)c2ccc(F)cc2)c1C(=O)O	MPTP block 53.1 | Rh123 counter 71.4
O=C(CNC(=O)c1ccccc1)NCCCSc1ccccc1	none
CC(C)c1ccc(CNc2ccc3c(c2)ncn3C)cc1	MPTP block 56.1 | Rh123 counter 58.4
Cc1ccc(C)c(NC(=S)NC(NC(=O)/C=C/c2ccccc2)C(Cl)(Cl)Cl)c1 (configuration not stated)	MPTP block 100, NR3A LBD binder 14 | Rh123 counter 65
N#C/C(=C(/O)c1cc2ccccc2o1)c1nc2ccccc2s1	MPTP block 97.6 | Rh123 counter 77.6
O=C(Nc1cccc(Cl)c1)OCCN1CCN(Cc2ccccc2)CCC1=O	MPTP block 93.3 | Rh123 counter 89.2
COc1ccc(CCC(=O)NNC(=O)c2cc(Cl)ccc2OC)cc1OC	none
Cc1ccc(OCCN2CCN(CC(O)Cn3c4ccccc4c4ccccc43)CC2)cc1 (configuration not stated)	none (no result: MPTP block, NR3A LBD binder, SKN-1 inh, MT1-MMP act inh)
CCCSc1nc2sc3c(c2c(=O)[nH]1)CCN(Cc1ccccc1)C3	none (no result: ADAM17 inh, ADAM10 inh)
COC(=O)c1nc[nH]c1[N+](=O)[O-]	none
CC1(C(=O)N2CCC(CC3CC(c4ccc(Cl)cc4)=NO3)(C(=O)NCC3CCCCC3)CC2)CC1 (configuration not stated)	none
CC(=O)NS(=O)(=O)c1ccc(NC(=O)c2ccc(NC(=O)c3cccs3)cc2)cc1	none
O=C(Nc1ccccc1)Nc1ccc2snnc2c1	MPTP block 100.9, NR3A LBD binder 31.9 | Rh123 counter 92.2
CCCc1cc(=O)n2[nH]c(NCc3ccccc3F)nc2n1	none
Cc1cc(Br)ccc1NC(=O)CN1C(=O)C2C3CC(c4ccccc4)C(C3)C2C1=O (configuration not stated)	none
NCC12CC3CC(C1)CC(c1ccc(Cl)cc1)(C3)C2	MPTP block 75 | Rh123 counter inactive | MPTP abs DR 3.7 | MPTP counter DR 42
CCOC(=O)Cn1c(=N)n(CCOc2ccc3ccccc3c2)c2ccccc21	MPTP block 91 | Rh123 counter inactive | MPTP abs DR 4 | MPTP counter DR 26
COc1ccc(/C=C/C(=O)Nc2ccccc2F)cc1S(=O)(=O)N1CCOCC1	none
CN(C)/C=C(\C(=O)c1ccccc1)c1nnnn1-c1ccc(F)cc1	none
CCOC(=O)C1=C(CC)Nc2ccccc2N=C1NC(=O)c1cc(C)on1	none
CC1C(=NO)C(C)C(c2ccccc2)NC1c1ccccc1 (configuration not stated)	none
Cc1ccccc1/C=N/Nc1ccnc2cc(Cl)ccc12	MPTP block 99 | Rh123 counter 91

Assay outcomes from PubChem.
